Measurements reported in BindingDB's records for doi:10.1021/jm015578d (Sapienza University of Rome, 2002).

Target: T1, Amine oxidase [flavin-containing] A (Bos taurus, UniProt P21398)
T1 sequence (P21398 whole entry): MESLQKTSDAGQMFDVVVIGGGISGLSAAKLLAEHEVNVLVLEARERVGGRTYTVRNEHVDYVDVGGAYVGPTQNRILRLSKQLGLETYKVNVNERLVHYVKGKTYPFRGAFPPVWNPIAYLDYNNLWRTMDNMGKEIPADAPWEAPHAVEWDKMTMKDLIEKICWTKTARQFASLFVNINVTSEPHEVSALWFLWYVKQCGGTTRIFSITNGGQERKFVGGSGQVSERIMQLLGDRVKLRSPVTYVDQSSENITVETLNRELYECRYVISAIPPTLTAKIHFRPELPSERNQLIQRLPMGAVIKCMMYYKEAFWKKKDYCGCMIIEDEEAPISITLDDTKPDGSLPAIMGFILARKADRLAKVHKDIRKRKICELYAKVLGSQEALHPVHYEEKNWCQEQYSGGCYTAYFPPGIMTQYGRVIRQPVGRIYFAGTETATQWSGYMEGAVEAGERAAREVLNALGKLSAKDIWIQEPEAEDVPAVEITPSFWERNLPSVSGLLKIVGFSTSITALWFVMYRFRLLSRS
Experiment: Inhibition of bovine brain mitochondrial Monoamine oxidase A (MAO-A) compared to toloxatone
How it was run: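 Bovine brain mitochondria were isolated by the Basford method. To isolate MAO-A, fractions were preincubated 30 min at 38 °C with 1 μM L-deprenyl. Inhibitors in DMSO were preincubated 30 min, then kynuramine substrate was added, with 30 min further incubation. Product was read fluorimetrically and Ki values derived.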

- Ki: 270 nM
SMILES: O=C1O[C@@H](CO)CN1n1cccc1
